Shown are actives, neighbours in structure and some others; about 3.3% of the full set was active somewhere.
SIAE primary: blocks human sialic acid acetylesterase | Q9HAT2 | SIAE FP-Rh probe binding, fluorescence polarization | inhibition, % at 9.66 µM | hit rate 0.69% among 370,000 | AID 1053197;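 active = inhibition above a cutoff: mean of compounds within the control limits plus 3 SD of those, cut at about 17% in these data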
mABHD4 FP: inhibits mouse alpha/beta hydrolase domain 4; purified mABHD4, FP-Rh probe fluorescence polarization; inhibition, % at 8.92 µM; hit rate 0.54% among 370,000; AID 720543;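 active = inhibition exceeding the mean over every tested compound plus 3 SD, cut at about 30% in these data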
Target sequence (Q8VD66 whole entry, looked up, the tested form may be a part): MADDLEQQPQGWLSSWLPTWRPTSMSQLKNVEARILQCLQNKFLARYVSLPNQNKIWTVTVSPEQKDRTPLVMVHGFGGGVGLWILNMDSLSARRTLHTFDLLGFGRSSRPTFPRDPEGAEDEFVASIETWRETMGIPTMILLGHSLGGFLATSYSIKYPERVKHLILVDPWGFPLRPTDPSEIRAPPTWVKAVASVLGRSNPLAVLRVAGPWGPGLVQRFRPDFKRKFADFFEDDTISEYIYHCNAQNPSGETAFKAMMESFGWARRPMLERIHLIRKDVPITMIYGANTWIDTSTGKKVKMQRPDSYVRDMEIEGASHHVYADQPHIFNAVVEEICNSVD
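system = mouse ABHD4 enzyme, wild type | medium = HEPES pH 7.0, NaCl, Pluronic buffer | also added = FP-Rh probe | incubation = Enzyme–compound pre-incubation 45 min, then probe 60 min, both 25 °C | technique = fluorescence polarization, excitation 525 nm, emission 598 nm, BODIPY TMR filters | controls = S159A mutant high control, sample median low control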
HTRA1 inhibitor: HTRA1 (human) protease inhibition; recombinant HTRA1, FP-rhodamine activity-based probe, fluorescence polarization; Q92743; AID 504803; hit rate 0.5% among 340,000; inhibition, % at 5.96 µM; in the data active = inhibition above about 36%
PRMT1 inh: PRMT1 (human) inhibition, primary screen. recombinant PRMT1, activity-based probe fluorescence polarization. hit rate 1.3% among 370,000. Q99873. inhibition, % at 2.79 µM;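 active = inhibition above about 21% made by adding two undisclosed values, limit read from the data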
rCAG RNA binder: r(CAG) repeat RNA binding. inhibition, % at 3 µM. hit rate 1.3% among 370,000. TO-PRO-1 dye displacement fluorescence;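 active = inhibition above the plate cutoff, the mean of all test compounds on that plate plus 3 SD, cut at about 35% in these data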;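 also: higher means more dye released from RNA so lower well fluorescence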
SIAE confirm: human SIAE inhibition, confirmation; shares compounds with SIAE primary; hit rate 13% among 2,300; SIAE FP-Rh activity-based probe, fluorescence polarization; inhibition, % at 9.66 µM;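 active = mean inhibition of the replicates above the hit cutoff set in the primary screen, cut at about 17% in these data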;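 also: inhibitors lower polarization as more probe stays unbound to SIAE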
Of the large screens only hits and unclear results are named; the others gave an inactive call (follow-up assays come after a bar, where shown).

O=C(COC(=O)C1COc2ccccc2O1)NC(=O)NC1CCCCC1 (stereo not drawn)	SIAE primary 46.9 | SIAE confirm inactive
COc1cc(CNc2ncnc3c2[nH]c2ccc(C)cc23)cc(OC)c1	SIAE primary 37.2 | SIAE confirm inactive
Cc1occc1C(=O)NNC(=S)Nc1cccc([N+](=O)[O-])c1	SIAE primary 21.8 | SIAE confirm inactive
Cc1ccc(C(=O)C2CCN(CC(=O)N(C)C3CCCCC3)CC2)cc1	none (no result: HTRA1 inhibitor)
Cc1c(C#N)c2n(c1C)CCCC(=O)N2	none
CC(C)=C1C2CCC1C(C(=O)NCCc1ccccc1)C2C(=O)O (stereo not drawn)	SIAE primary 21.4 | SIAE confirm inactive
Cc1ccc(C(=O)Nc2cccc(S(=O)(=O)N3CCCCC3)c2)cc1S(=O)(=O)N1CCOCC1	none
CC1CC(C)(C)CC2(C1)NC(=O)N(CC(=O)N(C)Cc1nc3ccccc3c(=O)[nH]1)C2=O (stereo not drawn)	SIAE primary 19 | SIAE confirm inactive
COc1ccccc1-n1c(SC)nc2c(sc(=S)n2-c2ccccc2)c1=O	none
CCn1c(NCc2ccc3c(c2)OCO3)nc2ccccc21	none
O=C(Nc1cccc(C(=O)O)c1)/C(=C/c1ccc([N+](=O)[O-])cc1)NC(=O)c1ccccc1	none
O=C(O)C1=C[C@@H](c2csc3ccccc23)C[C@@H](OCc2ccc(CO)cc2)O1	SIAE primary 22.3 | SIAE confirm inactive
CCn1c(CNC(=O)c2ccccc2Br)nnc1SCC(=O)Nc1nncs1	none
Cc1nc(C/C(=N\N)c2ccc(O)cc2O)cs1	none
Cc1c(/C=N/O)c2ccccn2c1C(=O)c1ccc(F)cc1	SIAE primary 17 | SIAE confirm inactive
COCCn1c(C)cc(/C=C2/SC(=O)N(C(C)C(=O)OC)C2=O)c1C (stereo not drawn)	none
Nc1ccc2[nH]c(=S)[nH]c2c1	none
CN1C(=O)[C@@](O)(c2cccn2C)c2cc(Cl)ccc21	none (no result: HTRA1 inhibitor)
O=Cc1ccccc1-n1cccn1	none
Fc1cccc(NC(=S)N2CCn3cccc3C2c2cccnc2)c1 (stereo not drawn)	SIAE primary 25.0 | SIAE confirm inactive
CCOC(=O)c1c(C)[nH]c(C2=NNC(=Nc3ccc(OCC)cc3)SC2)c1C	SIAE primary 28.0 | SIAE confirm inactive
CC(C)Oc1cccc(C(=O)Nc2nnc([C@@H]3C[C@H](O)[C@@H](CO)O3)s2)c1	none (no result: HTRA1 inhibitor)
COc1ccc(CNC(=O)C2CSC(=O)C2)cc1 (stereo not drawn)	SIAE primary 20.2 | SIAE confirm inactive
O=C1CCCC(O)=C1N=Nc1cccc(C(=O)O)c1	SIAE primary 21.1 | SIAE confirm inactive
CC1=NN(c2ccccc2)C(=O)/C1=C/C=C/c1ccccc1	none
COc1cc2ccccc2cc1C(=O)O	none
CC(=O)Nc1c(NC(C)(C)C)c2ccccc2oc1=O	SIAE primary 20.8 | SIAE confirm inactive
Cc1cc(C)cc(C(=O)OCCCN(C)C2CN(Cc3cn(Cc4ccccc4Cl)nn3)S(=O)(=O)C2)c1 (stereo not drawn)	none (no result: HTRA1 inhibitor)
O=C(c1cc(Cl)ccc1F)N1CCCC(Nc2ccc3c(c2)OCCO3)C1 (stereo not drawn)	SIAE primary 17.1 | SIAE confirm inactive
O=C(NCC1CCCO1)c1nnc(Cc2ccc(F)cc2)o1 (stereo not drawn)	SIAE primary 18.0 | SIAE confirm inactive
CCO/C=C/C(O)(CNC(=O)c1ccc(C(C)(C)C)cc1)C(F)(F)F (stereo not drawn)	SIAE primary 60 | SIAE confirm inactive
CCCS(=O)(=O)NC(=O)C1(C)CCN1C(=O)Cc1ccc(-c2ccccc2)cc1 (stereo not drawn)	none (no result: HTRA1 inhibitor)
CC(=O)Nc1ccc2c(O)cc(S(=O)(=O)O)cc2c1	none
Nc1cccc(C2=Nc3cccc4cccc(c34)N2)c1	SIAE primary 44.6 | SIAE confirm inactive
NC(=O)c1ncn([C@@H]2O[C@H](C(=O)N[C@H](Cc3c[nH]c4ccccc34)C(=O)N3CCN(C(=O)N4CCCCC4)CC3)[C@@H](O)[C@H]2O)n1	SIAE primary 17.2 (no result: HTRA1 inhibitor) | SIAE confirm inactive
O=Nc1c(-c2cccc([N+](=O)[O-])c2)nc2ncccn12	SIAE primary 18.0 (no result: HTRA1 inhibitor) | SIAE confirm inactive
COc1cc(OC)c2cc(C(=O)N/N=C/c3ccccc3O)[nH]c2c1	SIAE primary 25.5 | SIAE confirm inactive
